Data on one molecule can be found in ChEMBL document CHEMBL4373708 (J Med Chem, 2019).

Each structure is given as a SMILES string.

A short description of the series: Tmax in mouse at 5 mg/kg, ip by LC-MS analysis. The format is ADME, organism-based. To be noted: in vivo. The method in brief:
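Single intraperitoneal or oral dose in mice at 5 mg/kg (vehicle: saline with 5% DMSO and 10% Kolliphor HS 15) or 10 mg/kg (vehicle: PBS with 5% DMSO and 20% (2-hydroxypropyl)-β-cyclodextrin). Blood taken by retroorbital puncture at set times, serum separated by centrifugation at 4000 g for 20 min at 24 °C, compound quantified by LC/MS.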

`Cc1c(CC(=O)O)c(=O)oc2c(C)c(OCc3cccc(C(F)(F)F)c3)ccc12`: the Tmax was 48 min.
